Consider 14 molecules from ChEMBL document CHEMBL1138203, “Structure-activity relationship analysis of the selective inhibition of transglutaminase 2 by dihydroisoxazoles” (J Med Chem, 2006).

The assay deals with T1, Protein-glutamine gamma-glutamyltransferase (Homo sapiens, UniProt P21980).
T1 sequence (P21980 whole entry): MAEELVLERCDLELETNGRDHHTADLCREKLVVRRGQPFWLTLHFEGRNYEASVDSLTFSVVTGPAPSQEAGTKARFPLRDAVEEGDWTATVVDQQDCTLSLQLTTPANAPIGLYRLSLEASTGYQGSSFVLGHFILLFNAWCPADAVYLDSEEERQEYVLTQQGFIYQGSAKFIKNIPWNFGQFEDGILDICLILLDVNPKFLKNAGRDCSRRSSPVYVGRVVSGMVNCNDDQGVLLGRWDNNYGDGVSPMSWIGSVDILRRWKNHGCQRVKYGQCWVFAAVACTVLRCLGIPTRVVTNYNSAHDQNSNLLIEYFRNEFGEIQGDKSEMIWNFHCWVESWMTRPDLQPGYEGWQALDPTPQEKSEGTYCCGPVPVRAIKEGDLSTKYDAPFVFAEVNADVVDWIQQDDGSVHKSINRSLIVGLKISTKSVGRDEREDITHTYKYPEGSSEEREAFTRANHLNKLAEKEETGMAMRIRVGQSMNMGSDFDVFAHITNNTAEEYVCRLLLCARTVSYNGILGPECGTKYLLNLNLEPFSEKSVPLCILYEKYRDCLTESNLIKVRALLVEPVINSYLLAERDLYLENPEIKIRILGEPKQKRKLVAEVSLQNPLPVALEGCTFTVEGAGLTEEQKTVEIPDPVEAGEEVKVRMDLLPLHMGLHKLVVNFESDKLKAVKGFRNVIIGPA
In words: Inhibition of human recombinant TG2 expressed in Escherichia coli. The method in brief: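 Enzyme purified to >90%. Inhibitor at 0.001–0.3 mM. Reaction started by adding TG2; NADH loss read at 340 nm. KI and kinh came from fitting progress curves to irreversible-inhibition equations.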
As usually defined, the Ki is a dissociation constant, usually derived from enzyme kinetics or from competition with a known ligand. Take `O=C(N[C@@H](Cc1c[nH]c2ccc(F)cc12)C(=O)NC[C@@H]1CC(Br)=NO1)OCc1cnc2ccccc2c1`: the Ki was 1.3 µM.

On to `O=C(N[C@@H](Cc1c[nH]c2ccc(F)cc12)C(=O)NCC1CC(Br)=NO1)OCc1cnc2ccccc2c1` (some centres undefined), for which the Ki came to 4 µM. The result for `O=C(NC(Cc1c[nH]c2ccc(F)cc12)C(=O)NCC1CC(Br)=NO1)OCc1ccccc1` (centres undefined) reads 19 µM; that for `O=C(N[C@@H](Cc1ccc(O)cc1)C(=O)NC[C@@H]1CC(Br)=NO1)OCc1cnc2ccccc2c1`, 30 µM. Turning to `O=C(NC(Cc1c[nH]c2ccc(O)cc12)C(=O)NCC1CC(Br)=NO1)OCc1cnc2ccccc2c1` (centres undefined), the Ki is 34 µM.

Turning to `COc1ccc2[nH]cc(CC(NC(=O)OCc3cnc4ccccc4c3)C(=O)NCC3CC(Br)=NO3)c2c1` (centres undefined), the Ki worked out at 51 µM.

`O=C(NC(Cc1c[nH]c2cc(F)ccc12)C(=O)NCC1CC(Br)=NO1)OCc1ccccc1` (centres undefined): the Ki stood at 18 µM. The result for `O=C(NC(Cc1c[nH]c2cccc(F)c12)C(=O)NCC1CC(Br)=NO1)OCc1ccccc1` (centres undefined) reads 99 µM; that for `O=C(NC(Cc1c[nH]c2ncccc12)C(=O)NCC1CC(Br)=NO1)OCc1ccccc1` (centres undefined), 22 µM. Turning to `O=C(NC[C@@H]1CC(Br)=NO1)[C@@H]1CCCN1C(=O)OCc1cnc2ccccc2c1`, the Ki was 11 µM.

`O=C(N[C@@H](Cc1ccc(O)cc1)C(=O)NC[C@@H]1CC(Br)=NO1)OCc1ccccc1`: the inhibition constant (Ki) was determined as 68 µM. The result for `O=C(NCC1CC(Br)=NO1)C1Cc2ccccc2N1C(=O)OCc1ccccc1` (centres undefined) reads 138 µM; that for `O=C(N[C@@H](Cc1ccc(O)cc1)C(=O)NCC1CC(Br)=NO1)OCc1cnc2ccccc2c1` (some centres undefined), 41 µM; that for `O=C(NC(Cc1c[nH]c2ccc(F)cc12)C(=O)NCC1CC(Br)=NO1)OCc1cnc2ccccc2c1` (centres undefined), 18 µM.
